Data on two substances can be found in ChEMBL document CHEMBL1127616, “Synthesis, structural characterization, and antitumor properties of a novel class of large-ring platinum(II) chelate complexes incorporating the cis-1,4-diaminocyclohexane ligand in a unique locked boat conformation” (J Med Chem, 1994).

Format in all cases: functional, organism-based
Assay [1] has as its system Mus musculus. As to the kind of experiment: tested for in vivo weight change against murine M5076 sarcoma at the dose of 9.0 mg/kg per injection. Put shortly:
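Host weight change in the SC M5076 sarcoma growth delay test in B6C3F1 mice. Drug was given IP in 0.9% saline, mg/kg per injection. Weight change is the maximum treatment-related weight loss.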

The test system of assay [2] is L1210. As to the kind of experiment: Tested for the ratio of treated and control against solid tumor murine L1210 Pt-resistant leukemia 4.0 mg/kg per injection in experiment 1; T/C. The conditions noted are these: Mus musculus. The method in brief:
(§1)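 Murine leukemia life span assay in CD2F1 (Balb/c × DBA/2F1) mice, 18–22 g, randomized, with IP tumor cell inoculation on day 0. Depending on the model, the inoculum was 1 × 10^4 cells with IP dosing on days 3, 7 and 11, or 1 × 10^6 cells with IP dosing on days 1, 5 and 9. Drug was given in 0.9% saline, mg/kg per injection, by average cage weight. Read-outs were median day of death and %T/C. Mice alive 60 days after treatment counted as cured and were excluded.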

The subject of assay [3] is L1210. As to the kind of experiment: Tested for the ratio of treated and control against solid tumor murine L1210 leukemia 4.0 mg/kg per injection in experiment 1; T/C. The conditions noted are these: Mus musculus. The method in brief: as §1
For assay [4], the system named is L1210. In words: Tested for the ratio of number of survivors / total number after 60 days at the dose of 10 mg/kg per injection against murine L1210 Pt-resistant leukemia in experiment 2. The note with it: Mus musculus. Put shortly:
(§2)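 CD2F1 (Balb/c × DBA/2F1) mice, 18–22 g, randomized and inoculated IP with counted leukemia cells on day 0, then re-randomized. Three IP treatments, dissolved in 0.9% saline and dosed on average cage weight, with dose in mg/kg per injection across a full toxic-to-ineffective range. Median life span and %T/C were recorded. Survivors at 60 days were counted as cured and excluded from %T/C.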

In assay [5] the test system is L1210. In words: Tested for the ratio of number of survivors / total number after 60 days at the dose of 5.0 mg/kg per injection against murine L1210 Pt-resistant leukemia in experiment 2. The note with it: Mus musculus. The method in brief: as §2
The test system of assay [6] is Mus musculus. In words: Tested for in vivo weight change against murine P388 Pt-resistant leukemia at the dose of 5.0 mg/kg per injection. The method in brief:
(§3)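 Leukemia life-span assays used CD2F1 (Balb/c × DBA/2F1) mice weighing 18–22 g. Cells were inoculated IP on day 0, and compounds in 0.9% saline were given IP, dosed by average cage weight. Weight change is the difference in mean group weight between the last and first treatment days.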

The test system of assay [7] is L1210. In words: Tested for median life span against solid tumor L1210 leukemia at 5.0 mg/kg per injection in experiment 2. The note with it: Mus musculus. The method in brief:
(§4)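 CD2F1 mice weighing 18–22 g were inoculated IP with leukemia cells on day 0. Compounds in 0.9% saline were given IP in three injections, dosed by average cage weight, over a dose range from toxic to ineffective. Median life span was recorded, with cause of death assessed at necropsy and 60-day survivors counted as cured.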

Assay [8] has as its system L1210. In words: Tested for in vivo weight change against murine L1210 Pt-resistant leukemia at the dose of 10 mg/kg per injection in experiment 2. The conditions noted are these: Mus musculus. Put shortly:
as §3

The test system of assay [9] is L1210. As to the kind of experiment: Tested for the ratio of number of survivors / total number after 60 days at the dose of 5.0 mg/kg per injection against murine leukemia L1210 experiment 2. The conditions noted are these: Mus musculus. The method in brief:
as §2

The test system of assay [10] is Mus musculus. As to the kind of experiment: Tested for median life span against solid tumor P388 Pt-resistant leukemia at 10 mg/kg per injection. Put shortly: as §4
The subject of assay [11] is L1210. As to the kind of experiment: Tested for median life span against solid tumor L1210 Pt-resistant leukemia at 10 mg/kg per injection in experiment 2. The conditions noted are these: Mus musculus. Put shortly: as §4
The subject of assay [12] is Mus musculus. As to the kind of experiment: Tested for the ratio of treated and control against solid tumor murine P388 Pt-resistant leukemia 5.0 mg/kg per injection; T/C. The method in brief: as §1
For assay [13], the system named is L1210. As to the kind of experiment: Tested for the ratio of number of survivors / total number after 60 days at the dose of 4.0 mg/kg per injection against murine leukemia L1210 experiment 1. The conditions noted are these: Mus musculus. The method in brief: as §2
Assay [14] deals with Mus musculus. In words: Tested for median life span against solid tumor P388 leukemia at 5.0 mg/kg per injection. Put shortly: as §1
The subject of assay [15] is Mus musculus. As to the kind of experiment: Tested for the ratio of number of survivors / total number after 60 days at the dose of 10 mg/kg per injection against murine P388 Pt-resistant leukemia. The method in brief: as §2
Assay [16] concerns Mus musculus. As to the kind of experiment: Tested for the ratio of number of survivors / total number after 60 days at the dose of 3.7 mg/kg per injection against murine leukemia P388 experiment 2. The method in brief: as §2
Assay [17] relates to L1210. As to the kind of experiment: Tested for in vivo weight change against murine L1210 leukemia at the dose of 1.5 mg/kg per injection in experiment 1. The note with it: Mus musculus. Put shortly:
as §3

Assay [18] concerns L1210. As to the kind of experiment: Tested for the ratio of number of survivors / total number after 60 days at the dose of 2.5 mg/kg per injection against murine leukemia L1210 experiment 2. The conditions noted are these: Mus musculus. Put shortly: as §2
Assay [19] has as its system L1210. As to the kind of experiment: Tested for in vivo weight change against murine L1210 Pt-resistant leukemia at the dose of 1.5 mg/kg per injection in experiment 1. The conditions noted are these: Mus musculus. The method in brief:
as §3

The test system of assay [20] is L1210. In words: Tested for the ratio of treated and control against solid tumor murine L1210 Pt-resistant leukemia 1.6 mg/kg per injection in experiment 2; T/C. The note with it: Mus musculus. The method in brief: as §1
The subject of assay [21] is Mus musculus. In words: Tested for in vivo weight change against murine P388Pt-resistant leukemia at the dose of 2.3 mg/kg per injection. Put shortly: as §3
Assay [22] relates to Mus musculus. In words: Tested for the ratio of treated and control against solid tumor murine P388 Pt-resistant leukemia 3.7 mg/kg per injection; T/C. The method in brief:
as §1

For assay [23], the system named is L1210. In words: Tested for the ratio of treated and control against solid tumor murine L1210 Pt-resistant leukemia 3.0 mg/kg per injection in experiment 1;T/C. The note with it: Mus musculus. Put shortly:
as §1

Assay [24] deals with Mus musculus. In words: Tested for net cell kill tumor burden reduction during therapy at the dose 4.0 mg/kg in B16 melanoma. The arrangement: dose 4 mg/kg. Put shortly:
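Solid tumor growth delay assay; B16 melanoma and M5076 sarcoma were run in B6C3F1 (C57BL/6 × C3HF1) mice of 18–22 g. Tumor fragments were implanted SC on day 0, then drug in 0.9% saline was given IP on days 1, 5, 9 or days 3, 7, 11, mg/kg per injection. T − C is the difference in days for treated and control tumors to reach 750 mg. Net log cell kill is tumor burden reduction during therapy. Cured mice were excluded.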

Assay [25] concerns L1210. As to the kind of experiment: Tested for in vivo weight change against murine L1210 leukemia at the dose of 1.6 mg/kg per injection in experiment 2. The note with it: Mus musculus. Put shortly: as §3
Assay [26] concerns Colon carcinoma cell. In words: Tested for net cell kill tumor burden reduction during therapy at the dose 2.5 mg/kg in colon carcinoma. On the set-up: dose 2.5 mg/kg. The conditions noted are these: Mus musculus.
For assay [27], the system named is Mus musculus. In words: Tested for median life span against solid tumor P388 Pt-resistant leukemia at 3.7 mg/kg per injection. The method in brief: as §1
Assay [28] concerns Mus musculus. As to the kind of experiment: Tested for the ratio of treated and control against solid tumor murine P388 leukemia 3.7 mg/kg per injection in experiment 2; T/C. Put shortly: as §1
Assay [29] has as its system Mus musculus. As to the kind of experiment: Tested for in vivo weight change against murine P388Pt-resistant leukemia at the dose of 3.7 mg/kg per injection. Put shortly: as §3
Assay [30] relates to L1210. As to the kind of experiment: Tested for in vivo weight change against murine L1210 Pt-resistant leukemia at the dose of 3.0 mg/kg per injection in experiment 1. The note with it: Mus musculus. Put shortly: as §3
The subject of assay [31] is Mus musculus. In words: Tested for in vivo weight change against murine P388 leukemia at the dose of 2.3 mg/kg per injection in experiment 2. The method in brief: as §3
Assay [32] concerns L1210. In words: Tested for median life span against solid tumor L1210 Pt-resistant leukemia at 3.0 mg/kg per injection in experiment 1. The conditions noted are these: Mus musculus. The method in brief:
as §4

The test system of assay [33] is L1210. In words: Tested for the ratio of treated and control against solid tumor murine L1210 leukemia 1.6 mg/kg per injection in experiment 2; T/C. The conditions noted are these: Mus musculus. Put shortly: as §1
For assay [34], the system named is Mus musculus. As to the kind of experiment: Tested for the ratio of number of survivors / total number after 60 days at the dose of 3.7 mg/kg per injection against murine P388 Pt-resistant leukemia. The method in brief: as §2

As for CISPLATIN, the Weight change in assay [1] was -5.1 g; in [6], 1 g; in [8], -4.8 g. Moreover, the Ratio in [2] came out at 109%; in assay [3], 184%. Moreover, the Survivors in assay [4] turned out to be 0; in assay [5], 0; in [9] it was 0; in [13], 1; in [15] it was 0. The MLS is 16 days in assay [7], 18 days in assay [10], 12.4 days in assay [11] and 29 days in [14]. The T/C in assay [12] was found to be 132%.
Regarding [Pt(cis-1,4-dach)CL2], the Survivors in [16] and in assay [34] was 0 each time. Besides, the Weight change in [17] is 0.6 g; in assay [19], 1.9 g; in [21], -0.1 g; in assay [25], 0.9 g; in assay [29] it was -5.2 g; in assay [30] it was -4.3 g. Further, in [31], the Weight change was -2.2 g. Also, the 60-day survivors in [18] was 1. Also, the Ratio worked out at 146% in assay [20], 167% in assay [23] and 229% in assay [33]. Also, the T/C worked out at 177% in assay [22] and 234% in assay [28]. Besides, the Log net cell kill in assay [24] was -0.5; in assay [26], -0.4. Also, the MLS in [27] was found to be 25.8 days; in assay [32] it was 17 days.
